From PubChem
A selection: hits, their analogues and other compounds. The true share with any hit is near 2.6%.
SENP8 block-1: SENP8 (human) protease inhibition; Q96LD8; recombinant SENP8, Nedd8 substrate fluorescence; inhibition, % at 20 µM; 0.64% of 360,000 active; in the data active means inhibition mostly above about 40%, no sharp cut-off; inactive means mostly below about 27%
SENP7 inh: blocks the human protease SENP7 | recombinant SENP7, Z-RLRGG-aminoluciferin luminescence, 40 min | Q9BQF6 | 1.5% of 330,000 active | inhibition, % at 5 µM;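 active means inhibition above about 50% at the single test dose, limit read from the data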;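 further: plate controls were DMSO with enzyme for no effect and no enzyme buffer wells for full effect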
SENP8 block-2: SENP8 protease inhibition; Q96LD8; purified SENP8, Z-RLRGG-aminoluciferin cleavage, luminescence; inhibition, % at 10 µM; 1.2% of 330,000 active; AID 2540; in the data active means inhibition above about 50%
SENP1 inh: SENP1 (human) catalytic domain inhibition | Q9P0U3 | 0.21% of 360,000 active | inhibition, % at 10 µM | recombinant SENP1 catalytic domain, CyPet-SUMO1-YPet FRET cleavage;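 active means inhibition at least 30% at 10 µM, raw YFP signal under a set limit, fluorescence ratio 0.5 to 1.5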;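 further: 0% = enzyme with DMSO and 100% = no enzyme wells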
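Controls: no-enzyme wells low, DMSO-plus-enzyme wells high control. Test system: human recombinant His6-tagged SENP1 catalytic domain enzyme. Reagent: SFCypet-SUMO1-SFYpet FRET protein substrate, 25 nM final. Doses: one dose per compound, 10 µM, 0.5% DMSO. Detection: FRET, CFP and YFP emission. Timing: 50 min reaction at room temperature.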
Platelet DG rel: platelet dense granule release activity. AID 1663. inhibition, %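 (compounds screened at 7.5 µM in platelet-rich plasma)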. 0.22% of 300,000 active. human platelet-rich plasma, SFLLRN dense granule ATP release, luminescence;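 active means mean replicate score, as percent of positive control, at or above 50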
SENP6 inh: blocks the human protease SENP6; Q9GZR1; Recombinant SENP6 catalytic domain, aminoluciferin luminescence; inhibition, % at 10 µM; 1.8% of 330,000 active;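 active means inhibition above about 50% at the single tested dose, limit read from the data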;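 further: plate controls were DMSO wells with enzyme for no effect and DMSO wells lacking enzyme for full effect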
Target sequence (Q9GZR1 628-1112 limits assumed): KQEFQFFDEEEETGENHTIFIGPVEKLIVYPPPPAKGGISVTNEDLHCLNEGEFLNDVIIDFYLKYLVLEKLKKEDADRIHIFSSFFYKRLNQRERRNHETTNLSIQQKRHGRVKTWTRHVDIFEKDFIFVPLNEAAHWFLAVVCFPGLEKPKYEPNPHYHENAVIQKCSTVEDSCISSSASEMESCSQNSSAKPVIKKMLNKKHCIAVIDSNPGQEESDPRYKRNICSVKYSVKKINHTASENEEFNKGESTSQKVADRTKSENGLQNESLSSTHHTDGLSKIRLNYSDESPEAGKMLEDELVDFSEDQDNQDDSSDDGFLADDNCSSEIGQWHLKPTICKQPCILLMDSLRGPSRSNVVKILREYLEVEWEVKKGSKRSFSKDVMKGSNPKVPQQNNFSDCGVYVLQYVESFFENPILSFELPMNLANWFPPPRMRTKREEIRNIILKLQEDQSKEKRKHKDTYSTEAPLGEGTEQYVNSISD
SENP8 conf: confirmation of human SENP8 protease inhibitors. AID 488912. 40% of 6,200 active. shares compounds with SENP7 inh. Recombinant SENP8, Z-RLRGG-aminoluciferin luminescence, 60 min. inhibition, % at 12.5 µM;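 active means mean inhibition across replicates above about 50%, limit read from the data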
SENP6 confirm: confirmation of human SENP6 protease inhibitors; shares compounds with SENP7 inh; 58% of 6,200 active; inhibition, % at 12.5 µM; recombinant SENP6, Z-RLRGG-aminoluciferin luminescence
SENP7 conf: confirmation of human SENP7 protease inhibitors | recombinant SENP7, Z-RLRGG-aminoluciferin luminescence, 40 min | 69% of 6,200 active | AID 488917 | shares compounds with SENP7 inh | inhibition, % at 12.5 µM
Casp3 SENP sel: caspase-3 inhibition (SENP selectivity assay); inhibition, % at 12.5 µM; AID 488918; 60% of 6,200 active; purified caspase-3, Z-DEVD-aminoluciferin luminescence, 60 min; shares compounds with SENP7 inh;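 active means mean inhibition above about 50%, limit read from the data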;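 further: plate controls were enzyme with DMSO for no effect and wells without caspase-3 for full effect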
SENP luc ctr: counter-screen for SENP inhibitors: luminescence interference; shares compounds with SENP7 inh; Pre-incubated SENP8/Z-RLRGG-aminoluciferin, luciferase luminescence interference; inhibition, % at 12.5 µM; 39% of 6,200 active;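 active means mean inhibition above about 50% when retested at one dose, limit read from the data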;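 further: plate controls were DMSO wells with completed reaction for no effect and substrate without enzyme for full effect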
Starred values were filed as active, the others as inactive; i = inactive; . = no result shown.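 How the source made its calls, unless noted: active means mean inhibition above about 50% in the one-dose retest (limit read from the data); inactive means the rest.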

SMILES	SENP8 block-1	SENP7 inh	SENP8 block-2	SENP1 inh	Platelet DG rel	SENP6 inh	SENP8 conf	SENP6 confirm	SENP7 conf	Casp3 SENP sel	SENP luc ctr
O=C1NC(=O)C(c2ccccc2)(c2ccc(Cl)cc2Cl)N1 (stereo not given)	18	.	.	1	.	.	.	.	.	.	.
COc1cccc(C(=O)Nc2nc3ccccc3[nH]2)c1	-1	95*	90*	18	31	94*	6	93*	102*	96*	17
COc1cccc(C(NC(C)=O)c2nc(-c3ccc4c(c3)OCO4)cs2)c1 (stereo not given)	5	.	.	3	.	.	.	.	.	.	.
Cc1ccc2oc(-c3cccc(NC(=O)Cc4cccs4)c3)nc2c1	-26	75*	-11	0	2	1	8	7	-2	-5	-7
Cc1ncc([N+](=O)[O-])n1CC(=O)Nc1ccc(Br)cc1	7	-2	-7	0	-1	3	.	.	.	.	.
CC(=O)N1CCc2cc(S(=O)(=O)CCC(=O)NCc3ccc(F)cc3)ccc21	18	9	-1	1	-13	-6	.	.	.	.	.
COc1ccccc1C(=O)NCCC(=O)N(C)CC(=O)Nc1ccc(N2CCOCC2)cc1	10	0	1	3	-2	-3	.	.	.	.	.
CC(C)(C)c1cc[n+](C2=C([O-])c3ccccc3C(=O)/C2=N\S(=O)(=O)c2ccccc2)cc1	48*	15	42	3	2	66*	41	72*	43	7	1
CC(=O)OC1=C(O)C(=O)c2ccccc2C1=O	.	34	9	.	-4	25	.	.	.	.	.
O=C1c2ccccc2S(=O)(=O)c2cc(N3CCOCC3)ccc21	-141	69*	46	-27	1	62*	26	20	25	34	18
CCCC(=O)Nc1nnc([C@H]2C[C@H](O)[C@@H](CO)O2)s1	6	.	.	-3	.	.	.	.	.	.	.
COc1cc(OC)cc(C(=O)NNC(=O)c2nn(C)c(=O)c3ccccc23)c1	-22	3	-7	1	.	-14	.	.	.	.	.
COc1ccc(C(=O)/C=C/c2cccs2)c(OC(=O)c2cccc([N+](=O)[O-])c2)c1	29	39	67*	3	8	79*	31	39	19	44	2
O=C(NC1CCSc2ccccc21)c1cccc([N+](=O)[O-])c1 (stereo not given)	6	3	-10	-1	-6	0	.	.	.	.	.
COc1nc(-c2ccc(Cl)cc2)ccc1-c1noc(-c2ccco2)n1	-118	-2	-6	-33	7	-8	.	.	.	.	.
COC(=O)COc1ccc2c(=O)c(-c3ccccc3)coc2c1	5	2	5	4	11	4	.	.	.	.	.
Cc1c(OCc2ccc(C(=O)O)o2)ccc2c3c(c(=O)oc12)CCC3	-153	8	74*	-32	8	82*	10	84*	84*	17	57*
O=C(c1ccco1)c1coc2c1cc(O)c1ccccc12	21	20	-5	1	-7	60*	-14	7	-1	1	-3
CC(=NNc1nc2ccccc2s1)c1ncccn1	18	.	.	3	.	.	.	.	.	.	.
O=C1c2ccccc2C(=O)c2c1ccc(O)c2O	29	.	.	-2	.	.	.	.	.	.	.
c1ccc2sc(-c3ccncc3)nc2c1	-14	67*	36	1	3	68*	28	55*	83*	80*	35
CC(=O)Nc1nc2cc3c(cc2s1)OCO3	5	56*	40	1	4	68*	44	53*	86*	83*	26
CN(Cc1ccccc1)C(=O)c1[nH]c(C(F)(F)F)nc1-c1ccccc1	14	.	.	-2	.	.	.	.	.	.	.
O=C(Nc1ccc(N2CCOCC2)cc1)c1nc2ccccc2s1	37	98*	75*	7	88*	95*	-23	12	26	17	45
COC(=O)c1ccc(-c2nc3cc(Cl)c(N)cc3s2)cc1	-409	97*	28	-14	26	63*	-18	-4	18	38	-5
SMILES	SENP8 block-1	SENP7 inh	SENP8 block-2	SENP1 inh	Platelet DG rel	SENP6 inh	SENP8 conf	SENP6 confirm	SENP7 conf	Casp3 SENP sel	SENP luc ctr
COc1ccc(/C(N)=N/OC(=O)c2cccs2)cc1	11	15	58*	2	0	77*	64*	74*	95*	75*	82*
N#CC(=C1CCCC1)c1nc(-c2cc3ccccc3oc2=O)cs1	-297	16	-16	2	-10	-13	.	.	.	.	.
Fc1ccc(Nc2ccc3ccccc3n2)c(F)c1	-415	99*	95*	2	26	95*	98*	99*	103*	95*	93*
O=C(Cn1cc([N+](=O)[O-])ccc1=O)N1CCc2ccccc21	15	-2	-5	0	.	-7	.	.	.	.	.
O=C(O)c1cccc(N/N=C/c2cccs2)c1	-10	100*	97*	-8	11	100*	100*	100*	104*	98*	99*
N/C(=N\OC(=O)c1ccc2c(c1)OCO2)c1ccncc1	10	60*	43	7	20	68*	53*	48	76*	82*	60*
Cc1nc(SCC(=O)N2CCCC2=O)c2c(C)c(C)sc2n1	11	.	.	-1	.	.	.	.	.	.	.
COc1ccccc1N1CCN(C(=O)C2CCN(S(=O)(=O)c3ccccc3)CC2)CC1	6	2	0	3	0	-14	.	.	.	.	.
CCN1CCN(C2=C(NS(=O)(=O)c3ccc(NC(C)=O)cc3)C(=O)c3ccccc3C2=O)CC1	63*	26	28	-3	10	52*	8	31	10	4	-3
Cc1ccc(S(=O)(=O)N(C)C[C@@H]2Oc3ncc(Br)cc3C(=O)N([C@H](C)CO)C[C@@H]2C)cc1	5	.	.	-1	.	.	.	.	.	.	.
CN(C)c1ccc(-c2nnc(-c3ccccc3F)o2)cc1	-393	85*	77*	-19	0	87*	34	67*	74*	79*	32
Cc1nn(C)c(C)c1C1Nc2ccccc2C(=O)N1O (stereo not given)	-12	-1	-6	0	1	-4	.	.	.	.	.
